pKi: −log10 of the molar value. Residues, ends and D or L forms follow the SMILES beside them.

For experiment [1], the target named is T1, Plasminogen (Homo sapiens, UniProt P00747). Kind of experiment: Inhibition of human plasmin using Ac-RM(O2)YR-pNA as substrate after 30 mins.
Experiment [2] addresses Tissue-type plasminogen activator (Homo sapiens, UniProt P00750). Kind of experiment: Inhibition of tPA (unknown origin) using Z-Pyr-Gly-Arg-MCA as substrate after 30 mins relative to untreated control.
For the next experiment, the target named is T2, Coagulation factor XII (Homo sapiens, UniProt P00748).
T2 sequence (P00748 whole entry): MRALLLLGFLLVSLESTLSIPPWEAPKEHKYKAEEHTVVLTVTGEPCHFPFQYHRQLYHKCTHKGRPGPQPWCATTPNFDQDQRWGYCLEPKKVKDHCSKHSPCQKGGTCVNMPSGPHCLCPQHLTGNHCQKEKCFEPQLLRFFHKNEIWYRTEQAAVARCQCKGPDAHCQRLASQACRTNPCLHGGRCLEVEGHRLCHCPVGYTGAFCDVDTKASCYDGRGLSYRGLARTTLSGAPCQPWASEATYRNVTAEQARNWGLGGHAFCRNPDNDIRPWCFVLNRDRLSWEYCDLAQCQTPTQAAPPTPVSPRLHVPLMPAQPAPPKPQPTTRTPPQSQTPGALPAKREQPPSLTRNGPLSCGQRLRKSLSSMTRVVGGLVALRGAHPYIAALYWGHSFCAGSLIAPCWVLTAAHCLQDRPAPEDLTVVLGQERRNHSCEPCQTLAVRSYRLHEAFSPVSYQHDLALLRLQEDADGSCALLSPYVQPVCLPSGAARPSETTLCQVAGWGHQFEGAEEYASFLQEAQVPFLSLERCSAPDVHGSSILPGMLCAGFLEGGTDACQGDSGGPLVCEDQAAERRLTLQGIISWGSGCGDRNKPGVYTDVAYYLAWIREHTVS
Kind of experiment: Inhibition of activated beta-factor 12 (unknown origin) using Ac-QRFR-pNA as substrate after 30 mins relative to untreated control.

The species entered for experiment [3] is Homo sapiens. Briefly: Selectivity index, ratio of IC50 for inhibition of plasma KLK (unknown origin) to IC50 for Inhibition of human plasmin.
For experiment [4], the species on record is Homo sapiens. Kind of experiment: Selectivity index, ratio of IC50 for inhibition of activated beta-factor 11 (unknown origin) to IC50 for Inhibition of human plasmin.
Another experiment addresses T3, Cathepsin G (Homo sapiens, UniProt P08311).
T3 sequence (P08311 whole entry): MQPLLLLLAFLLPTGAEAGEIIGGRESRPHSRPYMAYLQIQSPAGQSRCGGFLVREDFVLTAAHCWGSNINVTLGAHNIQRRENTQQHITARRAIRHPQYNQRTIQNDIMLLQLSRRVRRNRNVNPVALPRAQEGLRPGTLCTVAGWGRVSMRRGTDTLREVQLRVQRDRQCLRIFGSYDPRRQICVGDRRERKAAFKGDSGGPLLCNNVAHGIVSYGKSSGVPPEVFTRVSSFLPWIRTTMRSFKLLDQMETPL
Briefly: Inhibition of human cathepsin G using Suc-AAPF-MCA as substrate after 30 mins.

The species named for experiment [5] is Homo sapiens. Kind of experiment: Selectivity index, ratio of IC50 for inhibition of activated beta-factor 9 (unknown origin) to IC50 for Inhibition of human plasmin.
The next experiment concerns the target Coagulation factor X (Homo sapiens, UniProt P00742). Briefly: Inhibition of activated factor 10 (unknown origin) using Ac-QRSR-pNA as substrate after 30 mins relative to untreated control.
The target of a further experiment is Prothrombin (Homo sapiens, UniProt P00734). Kind of experiment: Inhibition of human thrombin using Ac-ATPR-pNA as substrate after 30 mins relative to untreated control.
Experiment [6] is filed under the species Homo sapiens. Briefly: Selectivity index, ratio of IC50 for inhibition of uPA (unknown origin) to IC50 for Inhibition of human plasmin.
A further experiment has as its target Coagulation factor IX (Homo sapiens, UniProt P00740). Kind of experiment: Inhibition of activated beta-factor 9 (unknown origin) using Boc-QGR-MCA as substrate after 30 mins relative to untreated control.
Experiment [7] is filed under the species Homo sapiens. Briefly: Selectivity index, ratio of IC50 for inhibition of tPA (unknown origin) to IC50 for Inhibition of human plasmin.
Experiment [8] concerns the target T1, Plasminogen. Kind of experiment: Inhibition of plasmin in human plasma assessed as reduction in tPA and thrombin-induced fibrinolysis at 200 nM by fibrin light scattering analysis relative to control. Type of experiment: cell-free. An outline of the steps:
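Pooled citrated human plasma with inhibitor in Tris-HCl pH 7.4, 150 mM NaCl, 30 mM CaCl2, plasma 1:5 final. Clotting and lysis started with tPA (1.5 nM) and thrombin (2.5 nM). Fibrin formation and lysis followed by light scattering at 405 nm over 1 h. Mean of three independent experiments, each with 12 technical replicates.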

The target in experiment [9] is T4, Suppressor of tumorigenicity 14 protein (Homo sapiens, UniProt Q9Y5Y6).
T4 sequence (Q9Y5Y6 whole entry): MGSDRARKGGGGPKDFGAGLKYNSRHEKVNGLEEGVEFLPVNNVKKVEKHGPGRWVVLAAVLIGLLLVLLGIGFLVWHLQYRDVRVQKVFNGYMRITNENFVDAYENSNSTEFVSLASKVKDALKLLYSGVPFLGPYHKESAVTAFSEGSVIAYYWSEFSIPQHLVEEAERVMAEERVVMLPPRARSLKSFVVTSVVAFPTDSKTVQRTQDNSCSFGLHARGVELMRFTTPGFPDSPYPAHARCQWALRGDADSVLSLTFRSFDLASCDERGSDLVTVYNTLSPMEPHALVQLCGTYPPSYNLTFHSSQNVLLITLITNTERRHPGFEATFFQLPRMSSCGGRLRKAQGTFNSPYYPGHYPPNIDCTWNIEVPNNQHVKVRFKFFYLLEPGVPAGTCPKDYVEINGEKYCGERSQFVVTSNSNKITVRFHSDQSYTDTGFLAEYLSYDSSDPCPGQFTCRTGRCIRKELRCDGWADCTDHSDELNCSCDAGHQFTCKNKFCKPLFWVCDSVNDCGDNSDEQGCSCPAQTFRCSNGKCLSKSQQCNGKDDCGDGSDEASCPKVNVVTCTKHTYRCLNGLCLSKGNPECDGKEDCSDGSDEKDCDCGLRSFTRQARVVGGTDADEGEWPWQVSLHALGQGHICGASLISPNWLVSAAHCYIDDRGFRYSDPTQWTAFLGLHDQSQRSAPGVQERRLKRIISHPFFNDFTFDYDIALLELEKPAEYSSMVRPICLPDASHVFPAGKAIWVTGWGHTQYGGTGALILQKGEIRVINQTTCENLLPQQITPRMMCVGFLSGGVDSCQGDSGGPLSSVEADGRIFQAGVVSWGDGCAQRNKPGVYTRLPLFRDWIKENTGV
Briefly: Inhibition of matriptase (unknown origin) using Boc-QAR-MCA as substrate after 30 mins relative to untreated control.

Experiment [10] concerns the target Urokinase-type plasminogen activator (Homo sapiens, UniProt P00749). Briefly: Inhibition of uPA (unknown origin) using Z-Pyr-Gly-Arg-MCA as substrate after 30 mins relative to untreated control.
A further experiment has as its target Plasma kallikrein (Homo sapiens, UniProt P03952). Briefly: Inhibition of plasma KLK (unknown origin) using Ac-NLTR-pNA as substrate after 30 mins relative to untreated control.
Experiment [11] has as its target T1, Plasminogen. Briefly: Inhibition of human plasmin assessed as association rate constant using Ac-RM(O2)YR-pNA as substrate after 30 mins.

T1 sequence (P00747 97-580 limits assumed): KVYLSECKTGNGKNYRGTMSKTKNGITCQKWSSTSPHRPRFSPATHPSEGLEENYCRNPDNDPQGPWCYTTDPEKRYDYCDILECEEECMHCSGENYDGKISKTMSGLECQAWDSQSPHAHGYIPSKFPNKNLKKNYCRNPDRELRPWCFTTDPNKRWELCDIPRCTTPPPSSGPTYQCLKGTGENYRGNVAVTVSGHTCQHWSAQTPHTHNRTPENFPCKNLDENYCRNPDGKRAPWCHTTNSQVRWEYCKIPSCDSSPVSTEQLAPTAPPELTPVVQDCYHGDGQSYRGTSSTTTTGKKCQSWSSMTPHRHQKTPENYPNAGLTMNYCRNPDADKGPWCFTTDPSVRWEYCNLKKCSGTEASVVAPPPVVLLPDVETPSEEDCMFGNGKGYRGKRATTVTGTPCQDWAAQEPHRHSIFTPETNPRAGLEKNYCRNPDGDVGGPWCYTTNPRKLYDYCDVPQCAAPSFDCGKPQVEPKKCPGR
T1 sequence (P00747 581-810 limits assumed): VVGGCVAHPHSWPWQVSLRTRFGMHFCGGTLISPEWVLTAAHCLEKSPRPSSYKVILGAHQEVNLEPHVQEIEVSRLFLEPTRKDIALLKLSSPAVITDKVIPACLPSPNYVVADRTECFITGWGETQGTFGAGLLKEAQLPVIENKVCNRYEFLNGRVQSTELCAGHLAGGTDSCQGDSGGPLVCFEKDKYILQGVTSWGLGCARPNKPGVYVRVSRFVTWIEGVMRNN
Coagulation factor X, sequence (P00742 41-179 limits assumed): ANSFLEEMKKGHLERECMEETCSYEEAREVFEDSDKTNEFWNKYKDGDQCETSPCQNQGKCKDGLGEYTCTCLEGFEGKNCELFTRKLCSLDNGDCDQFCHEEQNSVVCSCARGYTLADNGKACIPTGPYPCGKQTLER
Coagulation factor X, sequence (P00742 235-488 limits assumed): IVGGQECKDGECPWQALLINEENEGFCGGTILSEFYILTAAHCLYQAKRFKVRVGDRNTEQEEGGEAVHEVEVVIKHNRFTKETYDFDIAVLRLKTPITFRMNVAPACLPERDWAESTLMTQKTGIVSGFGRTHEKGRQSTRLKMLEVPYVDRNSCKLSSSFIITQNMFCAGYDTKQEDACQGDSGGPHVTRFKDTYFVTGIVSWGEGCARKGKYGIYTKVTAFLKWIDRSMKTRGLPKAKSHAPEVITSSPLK
Tissue-type plasminogen activator, sequence (P00750 whole entry): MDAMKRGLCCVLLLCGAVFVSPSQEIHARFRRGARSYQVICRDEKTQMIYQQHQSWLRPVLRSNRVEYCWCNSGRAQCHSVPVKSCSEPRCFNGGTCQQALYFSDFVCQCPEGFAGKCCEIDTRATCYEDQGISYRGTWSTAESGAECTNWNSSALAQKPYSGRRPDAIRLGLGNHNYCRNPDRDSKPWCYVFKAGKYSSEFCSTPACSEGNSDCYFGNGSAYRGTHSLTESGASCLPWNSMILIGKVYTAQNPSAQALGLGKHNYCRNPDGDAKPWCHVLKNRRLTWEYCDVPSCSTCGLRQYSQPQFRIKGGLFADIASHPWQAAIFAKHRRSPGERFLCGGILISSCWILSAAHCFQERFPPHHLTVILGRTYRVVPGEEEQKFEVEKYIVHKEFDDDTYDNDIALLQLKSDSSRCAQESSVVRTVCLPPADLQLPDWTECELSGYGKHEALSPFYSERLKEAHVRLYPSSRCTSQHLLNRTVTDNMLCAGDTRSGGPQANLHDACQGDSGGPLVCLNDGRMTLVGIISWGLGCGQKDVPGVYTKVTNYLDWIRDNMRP
Plasma kallikrein, sequence (P03952 20-390 limits assumed): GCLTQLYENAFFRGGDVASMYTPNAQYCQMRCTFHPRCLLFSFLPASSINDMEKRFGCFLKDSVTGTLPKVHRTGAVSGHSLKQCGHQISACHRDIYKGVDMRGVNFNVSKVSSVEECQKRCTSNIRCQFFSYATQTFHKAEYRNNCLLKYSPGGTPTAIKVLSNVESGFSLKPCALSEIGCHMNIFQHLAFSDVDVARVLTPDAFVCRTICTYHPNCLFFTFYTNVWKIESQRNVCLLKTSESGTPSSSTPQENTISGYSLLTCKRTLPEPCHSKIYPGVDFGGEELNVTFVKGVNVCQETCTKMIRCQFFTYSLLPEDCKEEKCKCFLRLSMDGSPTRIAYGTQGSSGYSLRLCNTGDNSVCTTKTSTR
Plasma kallikrein, sequence (P03952 391-638 limits assumed): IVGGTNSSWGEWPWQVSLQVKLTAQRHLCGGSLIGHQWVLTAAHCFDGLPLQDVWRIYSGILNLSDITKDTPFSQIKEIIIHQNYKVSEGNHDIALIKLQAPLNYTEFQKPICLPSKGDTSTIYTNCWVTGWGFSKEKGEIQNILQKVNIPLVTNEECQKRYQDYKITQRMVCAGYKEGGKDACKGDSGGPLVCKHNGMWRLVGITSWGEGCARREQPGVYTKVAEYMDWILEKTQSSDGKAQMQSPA
Coagulation factor IX, sequence (P00740 47-191 limits assumed): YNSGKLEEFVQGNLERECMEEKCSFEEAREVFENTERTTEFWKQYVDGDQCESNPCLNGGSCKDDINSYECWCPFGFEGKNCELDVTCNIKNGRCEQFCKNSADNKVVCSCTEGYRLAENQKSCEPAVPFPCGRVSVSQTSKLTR
Coagulation factor IX, sequence (P00740 227-461 limits assumed): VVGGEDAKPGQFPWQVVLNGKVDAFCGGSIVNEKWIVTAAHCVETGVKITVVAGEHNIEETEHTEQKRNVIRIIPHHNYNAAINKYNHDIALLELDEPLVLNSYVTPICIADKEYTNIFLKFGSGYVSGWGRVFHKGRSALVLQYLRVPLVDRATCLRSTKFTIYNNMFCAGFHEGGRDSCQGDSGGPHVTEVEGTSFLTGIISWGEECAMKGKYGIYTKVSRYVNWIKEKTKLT

Take `CC[C@H](C)[C@@H]1NC(=O)[C@@H]2CCCN2C(=O)[C@@H]2CCCN2C(=O)[C@H](CCCCN)NC(=O)[C@H](CO)NC(=O)[C@H](CCCCN)NC(=O)[C@H](Cc2ccc(O)cc2)NC(=O)[C@@H]2CSSC[C@H](NC1=O)C(=O)N[C@@H](Cc1ccccc1)C(=O)N1CCC[C@H]1C(=O)N[C@@H](CC(=O)O)C(=O)NCC(=O)N[C@@H](CCCNC(=N)N)C(=O)N2` (HELM PEPTIDE1{C.F.P.D.G.R.C.Y.K.S.K.P.P.I}$PEPTIDE1,PEPTIDE1,1:R3-7:R3|PEPTIDE1,PEPTIDE1,1:R1-14:R2$$$V2.0): the pKi at Plasminogen [1] was 10.29; in experiment [2], under 4.30; at Coagulation factor XII, under 4.30; at Cathepsin G, 4.54; on Coagulation factor X it was under 4.30; at Prothrombin, under 4.30. In addition, the pKi (at Coagulation factor IX; in experiment [9]; in experiment [10]; on Plasma kallikrein) was under 4.30 each time. The Ratio IC50 in the experiment filed under Homo sapiens [3], in the experiment listed under Homo sapiens [4], in the experiment listed under Homo sapiens [5], in the experiment filed under Homo sapiens [6] and in the experiment filed under Homo sapiens [7] was over 1e+06 throughout. In addition, the inhibition at Plasminogen [8] was determined as 90%. For the same molecule, the K at Plasminogen [11] was determined as 1.9 ×10⁷ /M/s.

As a reminder, the pKi is −log10 of the Ki, conventionally taken in molar units. A word on the inhibition: it is the percentage by which the read-out fell short of the control.

Source of the values: ChEMBL document CHEMBL4371033, “Highly Potent and Selective Plasmin Inhibitors Based on the Sunflower Trypsin Inhibitor-1 Scaffold Attenuate Fibrinolysis in Plasma” (J Med Chem, 2019).
